Experimental data taken from ChEMBL document CHEMBL1122519, “Bispyridinamines: a new class of topical antimicrobial agents as inhibitors of dental plaque” (1984).

Assays:
Escherichia coli [1] = experiment: Antimicrobial minimum inhibitory concentration against Escherichia coli 100/B22; format: functional
In short: (§1)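 Serial twofold tube dilution in tryptose phosphate broth. Each compound was prepared as a 1000 μg/mL aqueous stock and diluted in double-strength broth, then 2×10^5 cells were added. Tubes were incubated aerobically at 37 °C for 24 h. The MIC was taken as the lowest concentration with no visible growth.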

Streptococcus mutans [2] = experiment: Compound is evaluated for minimal bactericidal concentration against plaque formation for Streptococcus mutans; format: functional, organism-based
In short: (§2)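 Preformed in vitro plaques of S. mutans NCTC 10449 or A. viscosus M-100 were grown on ceramic hydroxylapatite under anaerobic conditions at 37 °C in sucrose-supplemented medium. Plaques were immersed for 30 min at 37 °C in compound at 0.3–20 mM, rinsed, and moved to broth containing bromocresol purple. Kill was judged by no acid production, no turbidity increase and no growth on plating at 48 h. Plaques were run in quadruplicate.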

Escherichia coli [3] = experiment: Antimicrobial minimum inhibitory concentration against Escherichia coli AB1932-1; format: functional; in short: as §1
[4] = Compound is evaluated for stain index; format: functional
In short: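 Ratio of the minimum concentration staining a plaque-free ceramic hydroxylapatite plate to the minimum plaque-inhibiting concentration, both run under the same conditions. Plates got two 1-min soaks (0.1–0.001%), each followed by air-drying, then a water rinse. They were then held 24 h anaerobically at 37 °C in sucrose beef-extract medium, with or without S. mutans OMZ-61, repeated once. Staining was 1-min 1% FD&C Red No. 3, scored visually.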

Pseudomonas aeruginosa = experiment: Minimum antimicrobial inhibitory concentration against Pseudomonas aeruginosa MGH-2; format: functional; in short: as §1
Streptococcus mutans [5] = experiment: Minimum plaque inhibitory concentration using a standard test organism, Streptococcus mutans OMZ-61; format: functional, organism-based
In short: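 Ceramic hydroxylapatite plates were soaked twice for 1 min each in compound at […] (aqueous), air-dried and rinsed, then hung in sucrose beef-extract medium (pH 7.0) inoculated with late-log S. mutans OMZ-61. Incubation was anaerobic at 37 °C for 24 h, and treatment plus reinoculation were repeated for a second 24 h. Plaque was stained with 1% FD&C Red No. 3 and scored visually. The value is the lowest concentration giving no plaque while medium growth matched control.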

Staphylococcus aureus = experiment: Minimum antimicrobial inhibitory concentration against Staphylococcus aureus; format: functional; in short: as §1
Klebsiella pneumoniae = experiment: Minimum inhibitory concentration against Klebsiella pneumonia 39645; format: functional; in short: as §1
Actinomyces viscosus = experiment: Compound is evaluated for minimal bactericidal concentration against plaque formation for Actinomyces viscosus; format: functional, organism-based; in short: as §2
Escherichia coli [6] = experiment: Minimum inhibitory concentration against Escherichia coli (Vogel); format: functional; in short: as §1
Proteus mirabilis = experiment: Minimum antimicrobial inhibitory concentration against Proteus mirabilis MGH-1; format: functional; in short: as §1

Work on `Br.Br.CCCCCCCCCN=c1ccn(CCCCCCCCCCCCn2ccc(=NCCCCCCCCC)cc2)cc1` yielded an MIC (Escherichia coli [1]) of 3.9 µg/mL, a Concentration (Streptococcus mutans [2]) of 1.3 mM and an MIC (Escherichia coli [3]) of 7.8 µg/mL. The Stain index [4] was 1, the MIC (Pseudomonas aeruginosa) was 3.9 µg/mL and the Concentration (Streptococcus mutans [5]) was 0.01%. It also gave an MIC (Staphylococcus aureus) of 2 µg/mL, an MIC (Klebsiella pneumoniae) of 3.9 µg/mL and a Concentration (Actinomyces viscosus) of 2.6 mM. The MIC (Escherichia coli [6]) was 3.9 µg/mL and the MIC (Proteus mirabilis) was 3.9 µg/mL.

In the case of `Br.Br.Clc1ccc(N=c2ccn(CCCCCn3ccc(=Nc4ccc(Cl)cc4)cc3)cc2)cc1`, the MIC (Escherichia coli [1]) is reported as 125 µg/mL, the MIC (Escherichia coli [3]) is reported as 31.3 µg/mL and the MIC (Pseudomonas aeruginosa) is reported as greater than 125 µg/mL. For the same compound, the Concentration (Streptococcus mutans [5]) was greater than 1%, the MIC (Staphylococcus aureus) was 7.8 µg/mL and the MIC (Klebsiella pneumoniae) was greater than 125 µg/mL. For the same compound, the MIC (Escherichia coli [6]) was 125 µg/mL and the MIC (Proteus mirabilis) was greater than 125 µg/mL.

Work on `Br.Br.CCCCCCCCCCN=c1ccn(CCCCCCn2ccc(=NCCCCCCCCCC)cc2)cc1` yielded an MIC (Escherichia coli [1]) of 7.8 µg/mL, an MIC (Escherichia coli [3]) of 2 µg/mL and an MIC (Pseudomonas aeruginosa) of 7.8 µg/mL. For the same compound, the Concentration (Streptococcus mutans [5]) was 0.01%, the MIC (Staphylococcus aureus) was 1 µg/mL and the MIC (Klebsiella pneumoniae) was 3.9 µg/mL. The MIC (Escherichia coli [6]) was 2 µg/mL and the MIC (Proteus mirabilis) was 2 µg/mL.

`Br.Br.CCCCCCCCCCCCN=c1ccn(CCCCCCCCn2ccc(=NCCCCCCCCCCCC)cc2)cc1` gave an MIC (Escherichia coli [1]) greater than 62.5 µg/mL, an MIC (Escherichia coli [3]) of 62.5 µg/mL and an MIC (Pseudomonas aeruginosa) greater than 62.5 µg/mL. It also gave a Concentration (Streptococcus mutans [5]) of 0.1%, an MIC (Staphylococcus aureus) of 7.8 µg/mL and an MIC (Klebsiella pneumoniae) greater than 62.5 µg/mL. It also gave an MIC (Escherichia coli [6]) of 31.3 µg/mL and an MIC (Proteus mirabilis) of 62.5 µg/mL.

`Br.Br.CCCCCCN=c1ccn(CCCCCCCCn2ccc(=NCCCCCC)cc2)cc1` showed an MIC (Escherichia coli [1]) of 3.9 µg/mL, an MIC (Escherichia coli [3]) of 2 µg/mL and an MIC (Pseudomonas aeruginosa) of 125 µg/mL. It also gave a Concentration (Streptococcus mutans [5]) greater than 1%, an MIC (Staphylococcus aureus) of 0.2 µg/mL and an MIC (Klebsiella pneumoniae) of 7.8 µg/mL. It also gave an MIC (Escherichia coli [6]) of 3.9 µg/mL and an MIC (Proteus mirabilis) greater than 250 µg/mL.

`Br.Br.N=c1ccn(CCCCCCCCCCn2ccc(=N)cc2)cc1` showed an MIC (Escherichia coli [1]) of 62.5 µg/mL, an MIC (Escherichia coli [3]) of 31.3 µg/mL and an MIC (Pseudomonas aeruginosa) of 500 µg/mL. It also gave a Concentration (Streptococcus mutans [5]) greater than 1%, an MIC (Staphylococcus aureus) of 7.8 µg/mL and an MIC (Klebsiella pneumoniae) of 250 µg/mL. The MIC (Escherichia coli [6]) was 62.5 µg/mL and the MIC (Proteus mirabilis) was greater than 500 µg/mL.

Compound `Br.Br.c1cn(CCCCn2ccc(=NC3CCCCC3)cc2)ccc1=NC1CCCCC1` has an MIC (Escherichia coli [1]) of 125 µg/mL, an MIC (Escherichia coli [3]) of 125 µg/mL and an MIC (Pseudomonas aeruginosa) greater than 500 µg/mL. It also gave a Concentration (Streptococcus mutans [5]) greater than 1%, an MIC (Staphylococcus aureus) of 125 µg/mL and an MIC (Klebsiella pneumoniae) greater than 500 µg/mL. For the same compound, the MIC (Escherichia coli [6]) was 125 µg/mL and the MIC (Proteus mirabilis) was greater than 500 µg/mL.

With `CS(=O)(=O)O.CS(=O)(=O)O.Clc1ccc(N=c2ccn(CCCCCCCCn3ccc(=Nc4ccc(Cl)cc4)cc3)cc2)cc1` the MIC (Escherichia coli [1]) was 3.1 µg/mL, the MIC (Escherichia coli [3]) was 1.6 µg/mL and the MIC (Pseudomonas aeruginosa) was 125 µg/mL. For the same compound, the Concentration (Streptococcus mutans [5]) was greater than 1%, the MIC (Staphylococcus aureus) was 0.4 µg/mL and the MIC (Klebsiella pneumoniae) was 31.3 µg/mL. For the same compound, the MIC (Escherichia coli [6]) was 3.1 µg/mL and the MIC (Proteus mirabilis) was 125 µg/mL.

`CCCCCCCCN=c1ccn(CCCCCCCCCn2ccc(=NCCCCCCCC)cc2)cc1.Cl.Cl` gave an MIC (Escherichia coli [1]) of 1 µg/mL, an MIC (Escherichia coli [3]) of 1 µg/mL and an MIC (Pseudomonas aeruginosa) of 3.9 µg/mL. The Concentration (Streptococcus mutans [5]) was 0.003%, the MIC (Staphylococcus aureus) was 1 µg/mL and the MIC (Klebsiella pneumoniae) was 2 µg/mL. It also gave an MIC (Escherichia coli [6]) of 1 µg/mL and an MIC (Proteus mirabilis) of 15.6 µg/mL.

In the case of `Br.Br.CCCCCCCCCCCCN=c1ccn(CCCCCCCCCCn2ccc(=NCCCCCCCCCCCC)cc2)cc1`, the MIC (Escherichia coli [1]) is reported as greater than 62.5 µg/mL, the MIC (Escherichia coli [3]) is reported as greater than 62.5 µg/mL and the MIC (Pseudomonas aeruginosa) is reported as greater than 62.5 µg/mL. The Concentration (Streptococcus mutans [5]) was 0.1%, the MIC (Staphylococcus aureus) was 15.6 µg/mL and the MIC (Klebsiella pneumoniae) was greater than 62.5 µg/mL. The MIC (Escherichia coli [6]) was greater than 62.5 µg/mL and the MIC (Proteus mirabilis) was greater than 62.5 µg/mL.

`Br.Br.c1cn(CCCCCCn2ccc(=NC3CCCCC3)cc2)ccc1=NC1CCCCC1` showed an MIC (Escherichia coli [1]) greater than 125 µg/mL, an MIC (Escherichia coli [3]) of 125 µg/mL and an MIC (Pseudomonas aeruginosa) greater than 125 µg/mL. For the same compound, the Concentration (Streptococcus mutans [5]) was greater than 1%, the MIC (Staphylococcus aureus) was 15.6 µg/mL and the MIC (Klebsiella pneumoniae) was greater than 125 µg/mL. It also gave an MIC (Escherichia coli [6]) greater than 125 µg/mL and an MIC (Proteus mirabilis) greater than 125 µg/mL.

`Br.Br.CCCCCCCN=c1ccn(CCCCCn2ccc(=NCCCCCCC)cc2)cc1` showed an MIC (Escherichia coli [1]) of 7.8 µg/mL, an MIC (Escherichia coli [3]) of 3.9 µg/mL and an MIC (Pseudomonas aeruginosa) of 125 µg/mL. The Concentration (Streptococcus mutans [5]) was greater than 1%, the MIC (Staphylococcus aureus) was 0.5 µg/mL and the MIC (Klebsiella pneumoniae) was 31.3 µg/mL. It also gave an MIC (Escherichia coli [6]) of 31.3 µg/mL and an MIC (Proteus mirabilis) greater than 125 µg/mL.

`Br.Br.CCCCC(CC)CN=c1ccn(CCCCCCCCn2ccc(=NCC(CC)CCCC)cc2)cc1` (stereo not drawn) showed an MIC (Escherichia coli [1]) of 2 µg/mL, an MIC (Escherichia coli [3]) of 1 µg/mL and an MIC (Pseudomonas aeruginosa) of 125 µg/mL. For the same compound, the Concentration (Streptococcus mutans [5]) was 0.004%, the MIC (Staphylococcus aureus) was 0.3 µg/mL and the MIC (Klebsiella pneumoniae) was 7.8 µg/mL. It also gave an MIC (Escherichia coli [6]) of 3.9 µg/mL and an MIC (Proteus mirabilis) of 125 µg/mL.

`Br.Br.c1cn(CCCCCCCCn2ccc(=NC3CCCCC3)cc2)ccc1=NC1CCCCC1` showed an MIC (Escherichia coli [1]) of 62.5 µg/mL, an MIC (Escherichia coli [3]) of 31.3 µg/mL and an MIC (Pseudomonas aeruginosa) of 250 µg/mL. The Concentration (Streptococcus mutans [5]) was greater than 1%, the MIC (Staphylococcus aureus) was 3.9 µg/mL and the MIC (Klebsiella pneumoniae) was greater than 125 µg/mL. For the same compound, the MIC (Escherichia coli [6]) was 62.5 µg/mL and the MIC (Proteus mirabilis) was greater than 125 µg/mL.

With `Br.Br.CCCCCCN=c1ccn(CCCCCCCCCCn2ccc(=NCCCCCC)cc2)cc1` the MIC (Escherichia coli [1]) was 2 µg/mL, the MIC (Escherichia coli [3]) was 1 µg/mL and the MIC (Pseudomonas aeruginosa) was 31.3 µg/mL. For the same compound, the Concentration (Streptococcus mutans [5]) was greater than 1%, the MIC (Staphylococcus aureus) was 0.2 µg/mL and the MIC (Klebsiella pneumoniae) was 3.9 µg/mL. For the same compound, the MIC (Escherichia coli [6]) was 2 µg/mL and the MIC (Proteus mirabilis) was 31.3 µg/mL.
